The source made the active and inactive calls. The calls are words filed in the database; no cut-off is given here.
Assays:
[1] = tested on: Vesicular stomatitis virus; experiment: Antiviral activity against Vesicular stomatitis virus infected in human cervix carcinoma cells assessed as inhibition of virus-induced cytopathic effect at 0.32 to 100 uM; assay type: functional, organism-based
Outline: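 Confluent human cervix carcinoma (HeLa) cultures received 100 CCID50 of VSV together with the compound at 100, 40, 8, 1.6 or 0.32 μM. Cytopathicity was read at the point of full CPE in infected, untreated control wells.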

Sindbis virus = experiment: Antiviral activity against Sindbis virus infected in african green monkey Vero cells assessed as inhibition of virus-induced cytopathic effect at 0.32 to 100 uM; assay type: functional, organism-based
Outline: (§1)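 Confluent cell cultures were infected with 100 CCID50 of virus in the presence of test compound at 100, 40, 8, 1.6 and 0.32 μM. Cytopathic effect was scored once it was complete in untreated infected controls.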

Human respirovirus 3 = experiment: Antiviral activity against Parainfluenza virus 3 infected in african green monkey Vero cells assessed as inhibition of virus-induced cytopathic effect at 0.32 to 100 uM; assay type: functional, organism-based; outline: as §1
[2] = tested on: Respiratory syncytial virus; experiment: Antiviral activity against RSV infected in human cervix carcinoma cells assessed as inhibition of virus-induced cytopathic effect at 0.32 to 100 uM; assay type: functional, organism-based; outline: as §1
[3] = Antioxidant activity assessed as inhibition of AAPH-induced linoleic acid lipid peroxidation by measuring conjugated diene hydroperoxide level; assay type: functional; design: concentration or dose not given beside the values; conditions: dose or concentration not given here
Outline: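 Linoleic acid sodium salt (10 μL of 16 mM) in 0.05 M phosphate buffer pH 7.4 at 37 °C. Oxidation started under air with 50 μL of 40 mM AAPH. Conjugated diene hydroperoxide formation followed as absorbance rise at 234 nm; control contains the same DMSO level. At least triplicate.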

Coxsackievirus B4 [4] = experiment: Antiviral activity against Coxsackievirus B4 infected in african green monkey Vero cells assessed as inhibition of virus-induced cytopathic effect at 0.32 to 100 uM; assay type: functional, organism-based; outline: as §1
Felid alphaherpesvirus 1 = experiment: Antiviral activity against Feline herpesvirus infected in feline CRFK cells assessed as inhibition of virus-induced cytopathic effect at 0.32 to 100 uM; assay type: functional, organism-based; outline: as §1
HeLa [5] = experiment: Selectivity ratio of IC50 for human HaCaT cells to IC50 for human HeLa cells
HeLa [6] = experiment: Cytostatic activity against human HeLa cells after 3 days by coulter counter analysis; assay type: functional, cell-based; conditions: 72 h
Outline: (§2)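 300,000–500,000 cells/ml mixed 1:1 with compound dilutions and incubated at 37 °C for 2 days (L1210) or 3 days (CEM, HeLa). Cell number counted with a Coulter counter; HeLa trypsinized before counting.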

Punta Toro virus = experiment: Antiviral activity against Punta Toro virus infected in african green monkey Vero cells assessed as inhibition of virus-induced cytopathic effect at 0.32 to 100 uM; assay type: functional, organism-based; outline: as §1
Human alphaherpesvirus 1 = experiment: Antiviral activity against HSV1 KOS infected in human lung fibroblast assessed as inhibition of virus-induced cytopathic effect at 0.32 to 100 uM; assay type: functional, organism-based; outline: as §1
MCF7 [7] = experiment: Cytostatic activity against human MCF7 cells after 72 hrs by MTT assay; assay type: functional, cell-based; conditions: MCF7, 72 h
Outline: (§3)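 Monolayers in DMEM with 10% FBS, 2 mM L-glutamine and penicillin/streptomycin, 37 °C, 5% CO2. Seeded at 1–3 × 10^4 cells/ml, then compound added in tenfold dilutions (10⁻⁸–10⁻⁴ M) for 72 h. MTT read at 570 nm; percent growth taken against time-zero and untreated controls. IC50 by linear regression; quadruplicate, at least two experiments.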

[8] = tested on: Human immunodeficiency virus 1; experiment: Antiviral activity against HIV1 3B infected in human CEM cells assessed as inhibition of virus-induced CEM giant cell formation at 0.32 to 100 uM after 4 days; assay type: functional, organism-based; conditions: CCRF-CEM
Outline: (§4)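 CEM cells (~3 × 10^5 cells/cm³) exposed to 100 CCID50/ml of virus and seeded into wells holding compound dilutions. Incubated 4 days at 37 °C, then giant cell formation examined microscopically.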

Glycine max = experiment: Inhibition of soybean LOX assessed as conversion of sodium linoleate to 13- hydroperoxylinoleic acid at 100 uM
Influenza A virus [9] = experiment: Antiviral activity against Influenza A virus H3N2 infected in MDCK cells assessed as inhibition of virus-induced cytopathic effect at 0.32 to 100 uM; assay type: functional, organism-based
Outline: (§5)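 Confluent MDCK monolayers were infected in the presence of the compound at 100, 40, 8, 1.6 and 0.32 μM. Viral cytopathicity was scored once it was complete in untreated infected control cultures.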

Feline coronavirus = experiment: Antiviral activity against Feline coronavirus infected in feline CRFK cells assessed as inhibition of virus-induced cytopathic effect at 0.32 to 100 uM; assay type: functional, organism-based; outline: as §1
Influenza B virus = experiment: Antiviral activity against Influenza B virus infected in MDCK cells assessed as inhibition of virus-induced cytopathic effect at 0.32 to 100 uM; assay type: functional, organism-based; outline: as §5
Vaccinia virus = experiment: Antiviral activity against Vaccinia virus infected in human lung fibroblast assessed as inhibition of virus-induced cytopathic effect at 0.32 to 100 uM; assay type: functional, organism-based; conditions: Orthopoxvirus vaccinia
MCF7 [10] = experiment: Selectivity ratio of IC50 for human HaCaT cells to IC50 for human MCF7 cells
L1210 [11] = experiment: Selectivity ratio of IC50 for human HaCaT cells to IC50 for mouse L1210 cells
NCI-H460 [12] = experiment: Selectivity ratio of IC50 for human HaCaT cells to IC50 for human NCI-H460 cells
[13] = tested on: Human immunodeficiency virus 2; experiment: Antiviral activity against HIV2 ROD infected in human CEM cells assessed as inhibition of virus-induced CEM giant cell formation at 0.32 to 100 uM after 4 days; assay type: functional, organism-based; conditions: ISOLATE ROD, CCRF-CEM; outline: as §4
Coxsackievirus B4 [14] = experiment: Antiviral activity against Coxsackievirus B4 infected in human cervix carcinoma cells assessed as inhibition of virus-induced cytopathic effect at 0.32 to 100 uM; assay type: functional, organism-based; outline: as §1
[15] = Inhibition of soybean LOX assessed as conversion of sodium linoleate to 13- hydroperoxylinoleic acid; design: species or system Glycine max
[16] = tested on: Mammalian orthoreovirus 1; experiment: Antiviral activity against Reovirus-1 infected in african green monkey Vero cells assessed as inhibition of virus-induced cytopathic effect at 0.32 to 100 uM; assay type: functional, organism-based; outline: as §1
Human alphaherpesvirus 2 = experiment: Antiviral activity against HSV2 G infected in human lung fibroblast assessed as inhibition of virus-induced cytopathic effect at 0.32 to 100 uM; assay type: functional, organism-based; conditions: strain G; outline: as §1
HCT-116 = experiment: Cytostatic activity against human HCT116 cells after 72 hrs by MTT assay; assay type: functional, cell-based; conditions: HCT-116, 72 h; outline: as §3
HaCaT [17] = experiment: Selectivity ratio of IC50 for human HaCaT cells to IC50 for human CEM cells
[18] = tested on: Radical scavenging activity; experiment: Antioxidant activity assessed as DPPH free radical scavenging activity at 100 uM after 60 mins by spectrophotometric analysis; assay type: functional
Outline: (§6)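 0.05 mM DPPH in absolute ethanol mixed with an equal volume of compound in DMSO (final 100 μM). Shaken and left 20 or 60 min, then absorbance read at 517 nm and percent activity calculated. Three replicates, averaged.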

HaCaT [19] = experiment: Selectivity ratio of IC50 for human HaCaT cells to IC50 for human HCT116 cells
[20] = tested on: Radical scavenging activity; experiment: Antioxidant activity assessed as DPPH free radical scavenging activity at 100 uM after 20 mins by spectrophotometric analysis; assay type: functional; outline: as §6
L1210 [21] = experiment: Cytostatic activity against mouse L1210 cells after 2 days by coulter counter analysis; assay type: functional, cell-based; conditions: L1210, 48 h; outline: as §2
[22] = tested on: Vesicular stomatitis virus; experiment: Antiviral activity against VSV infected in human lung fibroblast assessed as inhibition of virus-induced cytopathic effect at 0.32 to 100 uM; assay type: functional, organism-based
HaCaT [23] = experiment: Cytostatic activity against human HaCaT cells after 72 hrs by MTT assay; assay type: ADME, cell-based; outline: as §3
CCRF-CEM = experiment: Cytostatic activity against human CEM cells after 3 days by coulter counter analysis; assay type: functional, cell-based; conditions: 72 h; outline: as §2
Influenza A virus [24] = experiment: Antiviral activity against Influenza A virus H1N1 infected in MDCK cells assessed as inhibition of virus-induced cytopathic effect at 0.32 to 100 uM; assay type: functional, organism-based; outline: as §5
NCI-H460 [25] = experiment: Cytostatic activity against human NCI-H460 cells after 72 hrs by MTT assay; assay type: functional, cell-based; conditions: NCI-H460, 72 h; outline: as §3

Row | SMILES | inhibition [1] | inhibition (Sindbis virus) | inhibition (Human respirovirus 3) | inhibition [2] | inhibition [3] [%] | inhibition (Coxsackievirus B4 [4]) | inhibition (Felid alphaherpesvirus 1) | inhibition (Punta Toro virus) | inhibition (Human alphaherpesvirus 1) | IC50 (MCF7 [7]) [µM] | inhibition [8] | inhibition (Glycine max) [%] | inhibition (Influenza A virus [9]) | inhibition (Feline coronavirus) | inhibition (Influenza B virus) | inhibition (Vaccinia virus) | inhibition [13] | inhibition (Coxsackievirus B4 [14]) | inhibition [16] | inhibition (Human alphaherpesvirus 2) | other results
1 | CC(C(=O)NNC(=O)NC(c1ccccc1)c1ccccc1)c1cccc(Oc2ccccc2)c1 (centres undefined) | inactive | inactive | inactive | inactive | 99 | inactive | inactive | inactive | inactive | 7 | inactive | 81 | inactive | inactive | inactive | inactive | inactive | inactive | inactive | inactive | Ratio IC50 (HeLa [5]): 2; IC50 (HeLa [6]): 5.7 µM; Ratio IC50 (MCF7 [10]): 2; Ratio IC50 (L1210 [11]): 2; Ratio IC50 (NCI-H460 [12]): 2; IC50 [15]: 60 µM; IC50 (HCT-116): 5 µM; Ratio IC50 (HaCaT [17]): 2; Activity [18]: 4%; Ratio IC50 (HaCaT [19]): 2; Activity [20]: 2%; IC50 (L1210 [21]): 15 µM; inhibition [22]: inactive; IC50 (HaCaT [23]): 10 µM; IC50 (CCRF-CEM): 11 µM; inhibition (Influenza A virus [24]): inactive; IC50 (NCI-H460 [25]): 3 µM
2 | CC(C(=O)NNC(=O)NCCc1ccccc1)c1cccc(Oc2ccccc2)c1 (centres undefined) | inactive | inactive | inactive | inactive | 51 | inactive | inactive | inactive | inactive | 19 | inactive | 20 | inactive | inactive | inactive | inactive | inactive | inactive | inactive | inactive | IC50 (HeLa [6]): 64 µM; IC50 (HCT-116): 18 µM; Activity [18]: 7%; Activity [20]: 4%; IC50 (L1210 [21]): 53 µM; inhibition [22]: inactive; IC50 (HaCaT [23]): 15 µM; IC50 (CCRF-CEM): 71 µM; inhibition (Influenza A virus [24]): inactive; IC50 (NCI-H460 [25]): 22 µM
3 | CC(C(=O)NNC(=O)NCc1ccccc1)c1cccc(Oc2ccccc2)c1 (centres undefined) | inactive | inactive | inactive | inactive | 11 | inactive | inactive | inactive | inactive | 17 | inactive | 68 | inactive | inactive | inactive | inactive | inactive | inactive | inactive | inactive | IC50 [15]: 75 µM; IC50 (HCT-116): 27 µM; Activity [18]: 24%; Activity [20]: 22%; IC50 (L1210 [21]): 63 µM; inhibition [22]: inactive; IC50 (HaCaT [23]): 46 µM; IC50 (CCRF-CEM): 72 µM; inhibition (Influenza A virus [24]): inactive; IC50 (NCI-H460 [25]): 19 µM
4 | CC(C(=O)NNC(=O)NCCc1ccccc1)c1cccc(Cc2ccccc2)c1 (centres undefined) | inactive | inactive | inactive | inactive | 71 | inactive | inactive | inactive | inactive | 15 | inactive | 17 | inactive | inactive | inactive | inactive | inactive | inactive | inactive | inactive | IC50 (HeLa [6]): 58 µM; IC50 (HCT-116): 20 µM; Activity [18]: 15%; Activity [20]: 8%; IC50 (L1210 [21]): 31 µM; inhibition [22]: inactive; IC50 (HaCaT [23]): 16 µM; IC50 (CCRF-CEM): 29 µM; inhibition (Influenza A virus [24]): inactive; IC50 (NCI-H460 [25]): 22 µM
5 | CC(C(=O)NNC(=O)NC(c1ccccc1)c1ccccc1)c1cccc(Cc2ccccc2)c1 (centres undefined) | inactive | inactive | inactive | inactive | 88 | inactive | inactive | inactive | inactive | 5 | inactive | 96 | inactive | inactive | inactive | inactive | inactive | inactive | inactive | inactive | Ratio IC50 (HeLa [5]): 2; IC50 (HeLa [6]): 5 µM; Ratio IC50 (MCF7 [10]): 2; Ratio IC50 (L1210 [11]): 2; Ratio IC50 (NCI-H460 [12]): 2; IC50 [15]: 51.5 µM; IC50 (HCT-116): 8 µM; Ratio IC50 (HaCaT [17]): 2; Activity [18]: 9%; Ratio IC50 (HaCaT [19]): 2; Activity [20]: 4%; IC50 (L1210 [21]): 19 µM; inhibition [22]: inactive; IC50 (HaCaT [23]): 11 µM; IC50 (CCRF-CEM): 15 µM; inhibition (Influenza A virus [24]): inactive; IC50 (NCI-H460 [25]): 4 µM
